For assay [1], the system named is NCI-H460. The assay is described as follows: Antiproliferative activity against human H460 cells after 72 hrs. It counts as functional, cell-based. The note with it: NCI-H460, 72 h. In a few lines: (§1)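 Growth inhibition: log-phase tumour cells seeded in duplicate, drug added 24 h after seeding, cells harvested 72 h after exposure and counted with a cell counter. IC50 taken as concentration giving 50% fewer cells than untreated control.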

The subject of assay [2] is NCI-H460. As to the kind of experiment: Increase in CDKp21 protein expression in human H460 cells at 3 uM after 24 hrs by Western blot analysis. It counts as functional, cell-based. The procedure, abridged:
(§2)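 After 24 h drug exposure, H460 cells rinsed twice in ice-cold PBS with 0.1 mM sodium orthovanadate and lysed in hot sample buffer. Protein quantified, separated by SDS-PAGE, transferred to nitrocellulose, probed with primary antibodies and HRP secondaries, and detected by enhanced chemiluminescence. Actin served as loading control.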
In general terms: Immunoblotting shows a protein as a band on a membrane.

Assay [3] concerns NCI-H460. The assay is described as follows: Upregulation of cyclin B1 protein expression in human H460 cells at 3 uM after 24 hrs by Western blot analysis. It counts as functional, cell-based. The procedure, abridged:
as §2

Assay [4] deals with NCI-H460. The assay is described as follows: Upregulation of p34CDC2 protein expression in human H460 cells at 3 uM after 24 hrs by Western blot analysis. It counts as functional, cell-based. In a few lines: as §2
Assay [5] concerns A-431. As to the kind of experiment: Antiproliferative activity against human A431 cells after 72 hrs. The class given is functional, cell-based. The note with it: A-431, 72 h. In a few lines:
as §1

Assay [6] is described as follows: Antiproliferative activity against human JR8 cells after 72 hrs. The conditions noted are these: JR8, 72 h. The class given is functional, cell-based. The procedure, abridged: as §1
The subject of assay [7] is NCI-H460. As to the kind of experiment: Induction of apoptosis in human H460 cells at 0.3 to 3 uM after 72 hrs by TUNEL assay. It counts as functional, cell-based. In a few lines: (§3)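 H460 cells exposed 72 h to drug. Floating plus adherent cells fixed in 4% paraformaldehyde for 60 min at room temperature, then resuspended in ice-cold PBS. Fluorescein in situ cell-death (TUNEL) kit used and cells read by flow cytometry. Result given as percent TUNEL-positive cells against untreated control.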

For assay [8], the system named is NCI-H460. The assay is described as follows: Induction of apoptosis in human H460 cells assessed as cleavage of PARP at 1.5 uM after 24 hrs by Western blot analysis. It counts as functional, cell-based. The procedure, abridged: as §2
In assay [9] the test system is NCI-H460. As to the kind of experiment: Increase in CDKp21 protein expression in human H460 cells at 1.5 uM after 24 hrs by Western blot analysis. The class given is functional, cell-based. In a few lines: as §2
Assay [10] has as its system NCI-H460. As to the kind of experiment: Upregulation of cyclin B1 protein expression in human H460 cells at 1.5 uM after 24 hrs by Western blot analysis. The class given is functional, cell-based. The procedure, abridged:
as §2

Assay [11] relates to NCI-H460. As to the kind of experiment: Upregulation of p34CDC2 protein expression in human H460 cells at 1.5 uM after 24 hrs by Western blot analysis. It counts as functional, cell-based. In a few lines:
as §2

In assay [12] the test system is NCI-H460. As to the kind of experiment: Induction of apoptosis in human H460 cells assessed as CDKp21-p34CDC2 complex formation at 1.5 uM after 24 hrs by immunoprecipitation assay. The class given is functional, cell-based. In a few lines: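 H460 cells exposed 24 h at 1.5 µM, lysed in NET buffer (pH 7.4, 0.1% NP40, protease inhibitors) on ice then at 4 °C. Lysate cleared at 10,000g and BCA-quantified. 500 µg immunoprecipitated with anti-cdc2 antibody 2 h at 4 °C, then with protein A-sepharose overnight at 4 °C. Pellets washed, eluted and immunoblotted for p34cdc2 and p21.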

For assay [13], the system named is NCI-H460. The assay is described as follows: Antitumor activity against human H460 cells xenograft model assessed as tumor growth inhibition at 10 to 20 mg/kg, po administered daily. The class given is functional. The note with it: dose mg/kg 10-20.
The subject of assay [14] is NCI-H460. As to the kind of experiment: Induction of apoptosis in human H460 cells at 0.5 to 1.5 uM after 72 hrs by TUNEL assay. It counts as functional, cell-based. In a few lines: as §3
Assay [15] relates to NCI-H460. The assay is described as follows: Induction of apoptosis in human H460 cells assessed as cleavage of caspase 3 at 1.5 uM after 24 hrs by Western blot analysis. It counts as functional, cell-based. In a few lines:
as §2

Assay [16] relates to NCI-H460. The assay is described as follows: Cell cycle arrest in human H460 cells assessed as accumulation at G2/M phase after 24 hrs by propidium iodide staining-based flow cytometry. It counts as functional. In a few lines: (§4)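 H460 cells treated 24 h at 10 and 20 µM (resveratrol), 0.5 and 1.5 µM, or 0.3 and 3 µM, then analysed for cell cycle phase distribution (G1, S, G2/M).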
In general terms: In flow cytometry, cells or beads pass a laser one at a time.

Assay [17] deals with NCI-H460. As to the kind of experiment: Cell cycle arrest in human H460 cells assessed as accumulation at G2/M phase at 20 uM after 24 hrs by propidium iodide staining-based flow cytometry. It counts as functional. The procedure, abridged:
as §4

The test system of assay [18] is NCI-H460. The assay is described as follows: Induction of apoptosis in human H460 cells at 10 to 20 uM after 72 hrs by TUNEL assay. The class given is functional, cell-based. The procedure, abridged:
as §3

Results on eleven compounds are retold here after ChEMBL document CHEMBL1157760, “Design, synthesis and anticancer activities of stilbene-coumarin hybrid compounds: Identification of novel proapoptotic agents” (Bioorg Med Chem, 2010).

SMILES strings stand for the structures. Activity calls are given as the source filed them. No cut-off for these calls is given here.

Broadly, the IC50 is the point on the concentration scale where inhibition reaches its midpoint. Higher therefore signals a need for much substance.

The compound `COc1ccc2c(/C=C/c3ccc(OCC=C(C)C)cc3)cc(=O)oc2c1` gave an IC50 in assay [1] of over 50 µM.

On to `COc1ccc2c(/C=C/c3cc(OC)c(OC)c(OC)c3)cc(=O)oc2c1`, for which, in assay [1], the IC50 was over 100 µM.

Regarding `COc1cccc(/C=C/c2cc(=O)oc3cc(OC)ccc23)c1`, inhibition in [1] was half-maximal at 12.9 µM (IC50).

Take `COc1ccc2c(/C=C/c3cc(C)cc(C)c3)cc(=O)oc2c1`: the result in [2], in assay [3], in assay [4] and in assay [7] was Active. Also, the values for the half-maximal inhibitory concentration (IC50) in [5], in [1] and in assay [6] were 3.5 µM, 0.29 µM and 3.5 µM, respectively.

As for `COc1cc(/C=C/c2cc(=O)oc3ccc(OC)cc23)cc(OC)c1`, the half-maximal inhibitory concentration (IC50) in assay [1] stood at 11 µM.

With `COc1cc(/C=C/c2cc(=O)oc3ccccc23)cc(OC)c1`, inhibition in assay [1] was half-maximal at 2.6 µM (IC50).

In turn, `COc1cc(/C=C/c2cc3ccc(OC)cc3oc2=O)cc(OC)c1` gave an IC50 in assay [1] of over 10 µM.

As to `COc1cc(/C=C/c2cc(=O)oc3cc(OC)ccc23)cc(OC)c1`, the outcome in [8], in [9], in [10], in [11], in assay [12] and in assay [14] was Active. In addition, the outcome in assay [15] was Active. Moreover, in assay [13], the “inhibition (INH)” value was 50%. The figures for the concentration for half-maximal inhibition (IC50) in assay [5], in assay [1] and in [6] were 3.44 µM, 0.45 µM and 3.2 µM, respectively.

On to `Oc1ccc(/C=C/c2cc(O)cc(O)c2)cc1` [RESVERATROL], for which the Activity entry in assay [16] is “Dose-dependent effect”. For the same compound, in [17], the result was Active. The same compound came in with an IC50 in assay [1] of 12.9 µM. For the same compound, the result in assay [18] was inactive.

Consider `COc1ccc2c(/C=C/c3ccc(OC)c(OC)c3OC)cc(=O)oc2c1`, for which the half-inhibitory concentration (IC50) in [1] was over 50 µM.

`O=c1cc(/C=C/c2cc(O)cc(O)c2)c2ccc(O)cc2o1` came in with a 50% inhibitory concentration (IC50) in [1] of 27 µM.
